This is a sample that favours compounds with a hit; in the whole collection about 2.9% have one here.
OX1R antag-1 – antagonists of human orexin 1 receptor (OX1R). OX1R-expressing cells, FRET antagonist read-out. O43613. 330,000 compounds, 1.8% hits. inhibition, % at 6.6 µM. AID 485270; in the data active = inhibition mostly above about 38%, no sharp cut-off; inactive = mostly below about 40%;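 note: 0% = agonist challenge alone and 100% = reference antagonist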
Target sequence (O43613 whole entry, looked up): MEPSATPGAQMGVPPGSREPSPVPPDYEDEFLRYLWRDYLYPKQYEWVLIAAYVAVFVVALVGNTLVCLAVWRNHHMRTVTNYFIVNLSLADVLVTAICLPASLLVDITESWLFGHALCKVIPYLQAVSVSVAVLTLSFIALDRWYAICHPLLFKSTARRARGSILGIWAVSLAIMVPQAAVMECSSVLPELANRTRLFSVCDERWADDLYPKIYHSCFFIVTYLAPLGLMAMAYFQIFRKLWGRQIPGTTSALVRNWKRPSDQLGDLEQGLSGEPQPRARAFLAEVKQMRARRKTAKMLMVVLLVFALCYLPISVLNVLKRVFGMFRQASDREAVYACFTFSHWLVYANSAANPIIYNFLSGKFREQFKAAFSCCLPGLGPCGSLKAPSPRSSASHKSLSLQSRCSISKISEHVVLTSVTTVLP
M1 ag parental – nonselective activator or artifact in parental CHO-K1 cells. Fluo-8 calcium fluorescence; scaled to maximal ATP response, vehicle zero. activation, % at 3 µM. 360,000 compounds, 0.48% hits; in the data active = activation above about 15%;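 note: untransfected CHO-K1 host cells lacking M1 receptor as counterscreen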
CHO-K1 Ca antag – nonselective inhibitor or artifact in parental CHO-K1 cells. 360,000 compounds, 0.6% hits. inhibition, % at 3 µM. ATP-induced calcium, Fluo-8 fluorescence;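 active = inhibition above a per-plate cutoff, the plate's mean sample inhibition plus 3 SD, cut at about 24% in these data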;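 note: 0% = DMSO plus EC80 ATP and 100% = DMSO alone without ATP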
CHO-K1 Ca PAM – M1 PAM counterscreen hit in parental CHO-K1 cells; ATP EC20, Fluo-8 calcium fluorescence; 0% at ATP EC20, 100% at ATP max; activation, % at 3 µM; 360,000 compounds, 0.02% hits;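 active = activation above the run cutoff, the mean activation of all test compounds plus 3 SD, cut at about 40% in these data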;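 note: peak over basal fluorescence ratio in a 140 s read after ATP addition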
CHO parental Ca – signal in parental CHO cells, OX1R antagonist counter-screen. inhibition, % at 5.6 µM. parental CHO-K1, ATP-induced calcium, Fluo-8 fluorescence. 330,000 compounds, 0.63% hits;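 active = inhibition above that plate's mean sample inhibition plus 3 SD, cut at about 26% in these data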;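 note: 0% = ATP-challenged DMSO wells and 100% = DMSO wells without ATP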
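Measured by: calcium-sensitive Fluo-8 fluorescence / Test system: CHO parental line / Controls: ATP-challenged DMSO wells low, unchallenged DMSO wells high / Measure: % inhibition / Compound: single nominal dose of 5.6 µM per compound / Replicates: single well per compound, no replicates / Reagent: ATP as calcium-mobilizing challenge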
OX1R antag-2 – blocks the human orexin 1 receptor. O43613. CHO/OX1R cells, Fluo-8 calcium fluorescence, orexin A. inhibition, % at 5 µM. 330,000 compounds, 0.43% hits;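 active = inhibition above its plate's threshold, mean inhibition of all tested compounds on the plate plus 3 SD, cut at about 37% in these data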;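 note: 0% = orexin A challenge wells and 100% = SB-334867-A antagonist wells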
An asterisk follows results filed as active; . = no result shown.

SMILES | OX1R antag-1 | M1 ag parental | CHO-K1 Ca antag | CHO-K1 Ca PAM | CHO parental Ca | OX1R antag-2
CCOc1ccc2[nH]c3c(N4CCN(c5ccccn5)CC4)ncnc3c2c1 | 61* | 5 | -5 | -16 | -9 | -8
COC(=O)c1c(NC(=O)C(C)C)sc2c1C(C(=O)OC)CC2 (centres undefined) | 30 | 0 | 8 | 5 | -14 | -4
COc1ccc([C@H]2CC(=O)C=C(c3cccc(C(C)C)c3)C2)cc1OC | 6 | 3 | -7 | 7 | 24 | 48*
CCOC(=O)N1CCC(NC(=O)c2cc(S(=O)(=O)N3CCCC3)cn2C)CC1 | 10 | 0 | 26* | -8 | -17 | -23
CN(CCOc1ccccc1)CC(=O)Nc1cc([N+](=O)[O-])ccc1Cl | 62* | 3 | -16 | 6 | -4 | -19
Cn1c(CSc2nc3ccccc3s2)n[nH]c1=S | 31 | 1 | -22 | 25 | 6 | -10
O=C1CCC(C(=O)N2CCCCCC2)CN1CCc1ccc(Cl)cc1 (centres undefined) | 1 | 2 | -8 | -2 | -13 | 7
Clc1ccc(CCNc2ncnc3nc[nH]c23)cc1 | 16 | 13 | 30* | -3 | 22 | -8
CCn1c(SCC(=O)c2cc(C)n(CC3CCCO3)c2C)nc2ccccc21 (centres undefined) | 77* | 3 | -7 | 22 | -8 | -21
CC[C@]12c3[nH]c4cc(-c5ccco5)ccc4c3CCN1C(=O)[C@@H](CC(=O)NC/C=C(\C)CCC=C(C)C)C[C@@H]2C(=O)N1CCN(C(=O)C2CC2)CC1 | 5 | 0 | -14 | 12 | -17 | 34
N=c1c(C(=O)NCC2CCCO2)cc2c(=O)n3ccccc3nc2n1C1CCCC1 (centres undefined) | 45* | 1 | -5 | 3 | -29 | -20
COc1ccc(CNC(=O)c2nccnc2CO)cc1 | . | -1 | -10 | 12 | . | .
COc1ccc(Cl)cc1N1C(=NC(=O)C2CCCCC2)SC2CS(=O)(=O)CC21 (centres undefined) | -2 | 0 | -6 | 12 | -13 | -13
Cc1cc(Cl)ccc1OCC(=O)NNC(=O)C1CCN(c2ncnc3sc(C)c(C)c23)CC1 | 33* | 14 | -14 | -3 | 1 | 21
Clc1ccc2c(c1)-c1nnc(Br)n1-c1ccccc1S2 | 60* | 0 | -12 | 18 | 2 | 20
CCN1CCN(C(=O)c2ccc3c(c2)S(=O)(=O)c2ccccc2C3=O)CC1 | 60* | 1 | -5 | 10 | -15 | 0
CC1(C)C=Cc2c(ccc3c2OC[C@H](c2ccc(O)cc2O)C3)O1 | 0 | 3 | -3 | 15 | 79* | 52*
CCCCC(Nc1ncnc2ccccc12)C(=O)O (centres undefined) | 7 | 0 | -9 | 11 | -7 | -4
c1ccc(CN2CCN(c3ncnc4c3[nH]c3ccccc34)CC2)cc1 | 33 | 9 | -3 | 10 | 46* | 3
Nc1ccccc1-n1nc2ccc3ccccc3c2n1 | . | -1 | 4 | -10 | . | .
O=C(COC(=O)/C=C/c1cccc(C(F)(F)F)c1)Nc1cccc(S(=O)(=O)NC2=NCCC2)c1 | . | 1 | -6 | 6 | . | .
O=C(c1cnc2ccc3ccccc3c2c1)c1cc(F)ccc1O | 11 | 4 | -21 | 40* | -9 | -6
O=C(Nc1nccs1)[C@@H]1CC=C[C@@H]2CCN(Cc3ccccc3)C(=O)[C@@H]21 | 68* | 0 | 0 | -2 | -17 | 6
CC(C)(C)[C@H]1COC(=O)[C@@H](Cc2ccc(F)cc2)CC/C=C/C[C@@H](CC(=O)N[C@H](CO)Cc2ccccc2)C(=O)N1 | 10 | 1 | -2 | -10 | -28 | -24
O=C(CN1CCN(c2ccc([N+](=O)[O-])cc2Cl)CC1)N1CCOCC1 | 25 | 0 | 12 | -22 | -20 | -14
SMILES | OX1R antag-1 | M1 ag parental | CHO-K1 Ca antag | CHO-K1 Ca PAM | CHO parental Ca | OX1R antag-2
Cc1nn(-c2ccc(F)cc2)c(Cl)c1C(=O)NCC1CCCO1 (centres undefined) | -3 | 0 | -8 | 16 | -4 | 0
CC(C)c1ccc(CCNC(=O)c2cccc(S(=O)(=O)N3CCN(C)CC3)c2)cc1 | -12 | 16* | -2 | 10 | -19 | -41
Cc1ccc(Nc2nc(C)cc(C)c2C#N)c(C)c1 | . | 0 | -7 | 10 | . | .
CC1CCCCN1C(=O)COC(=O)C1CCN(S(=O)(=O)c2ccc(Cl)c(C(F)(F)F)c2)CC1 (centres undefined) | 5 | 1 | -5 | 12 | -17 | -32
Cc1ccc(S(=O)(=O)N2CCC(C(=O)O)CC2)cc1C(=O)O | 14 | 0 | 2 | 13 | -7 | -1
CCOc1cc(/C=N/NC(=O)C(=O)NCc2ccc3c(c2)OCO3)ccc1OCC(=O)N1CCOCC1 | 3 | -1 | 14 | -9 | -21 | 1
O=C(CCl)Nc1cccc2ncccc12 | 12 | 1 | -16 | 18 | 4 | -3
CCN1/C(=C/C=C/c2oc3ccc(-c4ccccc4)cc3[n+]2CC)Oc2ccc(-c3ccccc3)cc21 | 34 | 857* | 102* | -23 | 101* | 105*
O=C(c1ccccc1Oc1ccc([N+](=O)[O-])cc1)N1CCOCC1 | 18 | 0 | 25* | -12 | -11 | -6
Cc1ccc(N=C2NC(=O)c3cc([N+](=O)[O-])ccc32)cc1 | 56* | 0 | -2 | 12 | 9 | -1
O=C(Nc1ccccc1N1CCCC1)c1cccnc1Cl | 8 | 0 | -7 | 14 | -12 | -7
COc1cccc2cc(C(=O)NCC3CCCO3)c(=O)oc12 (centres undefined) | 77* | 0 | -8 | 20 | -4 | -8
CCCNC(=O)Cc1c(C)oc2ccccc12 | 1 | 0 | 11 | -17 | -8 | 4
CC(=O)Nc1cccc(-c2cn3ccc(C)cc3n2)c1 | 15 | 0 | -7 | 10 | -16 | -22
Cc1sc2ncnc(N3CCC(C(=O)NNC(=O)COc4ccc(Br)cc4)CC3)c2c1C | 63* | 11 | 0 | -10 | -12 | 0
O=C(CN1CCCCCC1)Nc1ccc([N+](=O)[O-])cc1Cl | 13 | 1 | -2 | 14 | -12 | -17
CN1/C(=C\C(=O)C(F)F)C(C)(C)c2ccccc21 | -1 | 0 | 3 | 8 | -2 | -11
